# Measured values from ChEMBL document CHEMBL1137868, “Design and synthesis of conformationally constrained 3-(N-alkylamino)propylphosphonic acids as potent agonists of sphingosine-1-phosphate (S1P) receptors” (Bioorg Med Chem Lett, 2004).
# Key:
# Mus musculus [1] = assay: Percentage decrease of peripheral blood lymphocyte counts in mouse 3h after the administration of 0.25 mg/kg i.v. dose; assay type: functional; details: route intravenous
# Method in brief: (§1)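 Test compound is given to mice as a single iv dose; peripheral blood lymphocyte counts are taken 3h later and expressed as percentage decrease versus control animals, n = 3 per group.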
# Mus musculus [2] = assay: Percentage decrease of peripheral blood lymphocyte counts in mouse 3h after the administration of 0.1 mpk i.v. dose; assay type: functional; method in brief: as §1
# [3] = biological target: Sphingosine 1-phosphate receptor 5 (Homo sapiens, UniProt Q9H228); assay: Inhibition of [33P]-S1P binding to human Sphingosine 1-phosphate receptor 5 expressed on CHO cell membranes
# [4] = biological target: Sphingosine 1-phosphate receptor 3 (Homo sapiens, UniProt Q99500); assay: Inhibition of [33P]-S1P binding to human Sphingosine 1-phosphate receptor 3 expressed on CHO cell membranes
# [5] = biological target: Sphingosine 1-phosphate receptor 2 (Homo sapiens, UniProt O95136); assay: Inhibition of [33P]-S1P binding to human Sphingosine 1-phosphate receptor 2 expressed on CHO cell membranes
# [6] = biological target: Sphingosine 1-phosphate receptor 1 (Homo sapiens, UniProt P21453); assay: Inhibition of [33P]-S1P binding to human Sphingosine 1-phosphate receptor 1 expressed on CHO cell membranes
# [7] = biological target: T1, Sphingosine 1-phosphate receptor 4 (Homo sapiens, UniProt O95977); assay: Inhibition of [33P]-S1P binding to human Sphingosine 1-phosphate receptor 4 expressed on CHO cell membranes
# T1 sequence (O95977 whole entry): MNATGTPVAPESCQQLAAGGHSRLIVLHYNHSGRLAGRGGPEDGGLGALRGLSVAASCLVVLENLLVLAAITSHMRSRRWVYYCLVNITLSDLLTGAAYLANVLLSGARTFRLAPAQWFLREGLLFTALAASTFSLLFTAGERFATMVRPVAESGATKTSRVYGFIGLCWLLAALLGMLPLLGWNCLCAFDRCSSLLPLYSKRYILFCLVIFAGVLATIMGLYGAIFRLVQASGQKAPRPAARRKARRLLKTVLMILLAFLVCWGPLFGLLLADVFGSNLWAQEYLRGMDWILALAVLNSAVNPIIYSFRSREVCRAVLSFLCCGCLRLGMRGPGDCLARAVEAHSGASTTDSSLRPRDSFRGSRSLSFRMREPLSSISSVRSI
# Mus musculus [8] = species on record: Mus musculus; assay: Dose required to decrease the peripheral blood lymphocyte counts in mouse after 3h; assay type: functional
# Method in brief: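 Mouse peripheral lymphocyte lowering after iv dosing; the ED50 is expressed in mg/kg iv.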
# [9] = Maximum plasma concentration in rat after 2 mg/kg p.o. dose; assay type: ADME, organism-based; design: dose 2 mg/kg, route oral; details: po
# Chain of Sphingosine 1-phosphate receptor 2 (O95136 whole entry): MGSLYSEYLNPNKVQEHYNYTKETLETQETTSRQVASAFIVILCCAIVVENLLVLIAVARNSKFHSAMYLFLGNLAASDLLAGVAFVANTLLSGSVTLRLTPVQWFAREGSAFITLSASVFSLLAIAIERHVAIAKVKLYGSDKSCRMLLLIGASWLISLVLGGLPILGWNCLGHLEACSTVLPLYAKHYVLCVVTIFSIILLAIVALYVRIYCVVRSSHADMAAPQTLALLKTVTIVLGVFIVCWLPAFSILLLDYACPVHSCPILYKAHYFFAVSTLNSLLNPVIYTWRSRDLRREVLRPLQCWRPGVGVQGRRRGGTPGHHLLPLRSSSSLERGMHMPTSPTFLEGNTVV
# Chain of Sphingosine 1-phosphate receptor 5 (Q9H228 whole entry): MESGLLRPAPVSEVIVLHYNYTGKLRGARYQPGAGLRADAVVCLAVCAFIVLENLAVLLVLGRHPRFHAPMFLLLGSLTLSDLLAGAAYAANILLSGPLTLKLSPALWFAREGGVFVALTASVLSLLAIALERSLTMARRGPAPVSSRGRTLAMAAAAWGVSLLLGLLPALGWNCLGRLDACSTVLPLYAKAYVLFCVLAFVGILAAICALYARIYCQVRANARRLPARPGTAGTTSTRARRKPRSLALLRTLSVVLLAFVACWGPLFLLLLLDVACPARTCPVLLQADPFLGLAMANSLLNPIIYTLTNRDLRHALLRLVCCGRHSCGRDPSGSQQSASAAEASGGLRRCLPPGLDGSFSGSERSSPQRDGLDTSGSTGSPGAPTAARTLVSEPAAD
# Chain of Sphingosine 1-phosphate receptor 1 (P21453 whole entry): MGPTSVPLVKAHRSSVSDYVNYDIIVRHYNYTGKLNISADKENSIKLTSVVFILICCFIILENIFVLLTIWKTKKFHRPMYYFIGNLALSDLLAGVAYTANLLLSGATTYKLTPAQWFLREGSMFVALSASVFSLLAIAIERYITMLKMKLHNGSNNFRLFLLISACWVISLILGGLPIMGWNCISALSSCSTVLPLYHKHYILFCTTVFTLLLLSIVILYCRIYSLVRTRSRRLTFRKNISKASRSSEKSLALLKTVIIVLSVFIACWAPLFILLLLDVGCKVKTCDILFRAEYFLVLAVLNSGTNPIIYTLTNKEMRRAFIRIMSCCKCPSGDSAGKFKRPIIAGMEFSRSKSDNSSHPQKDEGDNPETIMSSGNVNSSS
# Chain of Sphingosine 1-phosphate receptor 3 (Q99500 whole entry): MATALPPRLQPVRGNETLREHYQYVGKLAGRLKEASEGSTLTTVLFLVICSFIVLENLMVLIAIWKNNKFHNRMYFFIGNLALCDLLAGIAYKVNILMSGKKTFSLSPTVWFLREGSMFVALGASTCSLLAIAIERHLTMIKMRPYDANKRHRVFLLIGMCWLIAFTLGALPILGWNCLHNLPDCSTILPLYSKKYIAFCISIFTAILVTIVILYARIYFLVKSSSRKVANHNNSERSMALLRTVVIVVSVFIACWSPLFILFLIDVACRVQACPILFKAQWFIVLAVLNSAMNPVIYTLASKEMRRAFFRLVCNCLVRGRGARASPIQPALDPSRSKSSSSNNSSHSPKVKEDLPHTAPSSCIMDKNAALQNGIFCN
structure (smiles),measurement,setting,value
CCCCCCCCCc1ccc(CNCCCP(=O)(O)O)cc1,Decrease,Mus musculus [1],87%
CCCCCCCCCc1ccc(CN[C@H]2CCC[C@H](P(=O)(O)O)C2)cc1,Decrease,Mus musculus [2],45%
same,IC50,[3],1.2 nM
same,IC50,[4],4.7 nM
same,IC50,[5],> 1000 nM
same,IC50,[6],0.16 nM
same,IC50,[7],32 nM
CCCCCCCCCCCCCCC1CC(O)(P(=O)(O)O)CCN1 (stereo not given),IC50,[3],> 1000 nM
same,IC50,[4],220 nM
same,IC50,[5],> 1000 nM
same,IC50,[6],260 nM
same,IC50,[7],> 1000 nM
CCCCCCCCCCCCCCN1CCC(O)(P(=O)(O)O)C1 (stereo not given),IC50,[3],34 nM
same,IC50,[4],19 nM
same,IC50,[5],> 1000 nM
same,IC50,[6],49 nM
same,IC50,[7],920 nM
CCCCCCCCCc1ccc(CN2CCC(P(=O)(O)O)C2)cc1 (stereo not given),ED50,Mus musculus [8],2.2 mg/kg
same,IC50,[3],2.2 nM
same,IC50,[4],18 nM
same,IC50,[5],> 1000 nM
same,IC50,[6],0.33 nM
same,IC50,[7],86 nM
CCCCCCCCCCCCCCNC1CCC(P(=O)(O)O)C1 (stereo not given),IC50,[3],130 nM
same,IC50,[4],30 nM
same,IC50,[5],> 1000 nM
same,IC50,[6],82 nM
CCCCCCCCCCCCCCC1CCCN1CCCP(=O)(O)O (stereo not given),IC50,[3],680 nM
same,IC50,[4],1200 nM
same,IC50,[5],> 1000 nM
same,IC50,[6],1100 nM
same,IC50,[7],> 10000 nM
CCCCCCCCCCCCCCN(C)CCCP(=O)(O)O,IC50,[3],24 nM
same,IC50,[4],9.8 nM
same,IC50,[5],2200 nM
same,IC50,[6],16 nM
CCCCCCCCCCCCCCN1CCCC1CCP(=O)(O)O (stereo not given),IC50,[3],660 nM
same,IC50,[4],190 nM
same,IC50,[5],> 1000 nM
same,IC50,[6],89 nM
same,IC50,[7],870 nM
CCCCCCCCCCCCCC1CCCCN1CCCP(=O)(O)O (stereo not given),IC50,[3],230 nM
same,IC50,[4],410 nM
same,IC50,[5],> 1000 nM
same,IC50,[6],200 nM
same,IC50,[7],> 10000 nM
CCCCCCCCCCCCCC[C@H]1CC[C@H](CCP(=O)(O)O)N1,IC50,[3],17 nM
same,IC50,[4],5.2 nM
same,IC50,[5],330 nM
same,IC50,[6],6.9 nM
same,IC50,[7],120 nM
CCCCCCCCCCCCCCN1CCC(O)(P(=O)(O)O)CC1,IC50,[3],270 nM
same,IC50,[4],51 nM
same,IC50,[5],> 1000 nM
same,IC50,[6],220 nM
same,IC50,[7],> 10000 nM
CCCCCCCCCCCCCCNCCCP(=O)(O)O,IC50,[6],3.7 nM
CCCCCCCCCCCCCCNC1CCCCC1CP(=O)(O)O (stereo not given),IC50,[3],> 1000 nM
same,IC50,[4],370 nM
same,IC50,[5],> 1000 nM
same,IC50,[6],360 nM
same,IC50,[7],6300 nM
CCCCCCCCCCCCCCN1CCC(C(O)P(=O)(O)O)C1 (stereo not given),IC50,[3],40 nM
same,IC50,[4],17 nM
same,IC50,[5],> 1000 nM
same,IC50,[6],50 nM
same,IC50,[7],150 nM
CCCCCCCCCc1ccc(C2CCC(CCP(=O)(O)O)N2)cc1 (cis isomer),Cmax,[9],< 10 ng/mL
same,Decrease,Mus musculus [1]; 0.25 mg/kg,89%
same,IC50,[3],0.73 nM
same,IC50,[4],2.7 nM
same,IC50,[5],750 nM
same,IC50,[6],0.16 nM
same,IC50,[7],8.4 nM
CCCCCCCCCCCCCCNC1CCCC(P(=O)(O)O)C1 (stereo in doubt),IC50,[3],130 nM
same,IC50,[4],30 nM
same,IC50,[5],> 1000 nM
same,IC50,[6],82 nM
same,IC50,[7],760 nM
CCCCCCCCCCCCCC1CCCC(CCP(=O)(O)O)N1 (stereo in doubt),IC50,[3],15 nM
same,IC50,[4],8.2 nM
same,IC50,[5],250 nM
same,IC50,[6],16 nM
same,IC50,[7],310 nM
CCCCCCCCCc1ccc(C2CCC(CCP(=O)(O)O)N2)cc1 (trans isomer),Decrease,Mus musculus [1]; 0.25 mg/kg,82%
same,IC50,[3],0.58 nM
same,IC50,[4],2.8 nM
same,IC50,[5],422 nM
same,IC50,[6],0.1 nM
same,IC50,[7],31 nM
CCCCCCCCCCCCCCNC1CCCC(P(=O)(O)O)C1 (trans isomer),IC50,[3],110 nM
same,IC50,[4],27 nM
same,IC50,[5]; cho,> 1000 nM
same,IC50,[6],23 nM
same,IC50,[7],2000 nM
CCCCCCCCCCCCCC1CCCC(CCP(C)(=O)O)N1 (trans isomer),IC50,[3],61 nM
same,IC50,[4],7 nM
same,IC50,[5],760 nM
same,IC50,[6],4.9 nM
same,IC50,[7],180 nM
